Data: ChEMBL document CHEMBL3877241 (J Med Chem, 2016)
Active and inactive are the calls of the source. The rule behind the calls is not given here.

Columns and labels:
[1] = target: Tyrosine-protein kinase JAK1 (Homo sapiens) (UniProt P23458); assay: Inhibition of JAK1 (unknown origin) at 0.1 uM preincubated for 20 mins followed by [33P]ATP addition measured after 120 mins by Hotspot assay relative to control
Summary of the method: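 Radiometric HotSpot kinase assay. Buffer: 20 mM HEPES pH 7.5, 10 mM MgCl2, 1 mM EGTA, 0.02% Brij35, 0.02 mg/mL BSA, 0.1 mM Na3VO4, 2 mM DTT, 1% DMSO. Compound added about 20 min before ATP/[33P]ATP (10 μM final). Reactions run 120 min at 25 °C, spotted on P81 filters and washed in phosphoric acid. Activity expressed relative to DMSO after background subtraction. Single-concentration panel at 100 nM in duplicate.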

[2] = target: T1, Tyrosine-protein kinase JAK2 (Homo sapiens, UniProt O60674); assay: Inhibition of human JAK2 JH1 catalytic domain (A829 to G1132 residues) expressed in mammalian expression system assessed as residual activity at 100 nM by KINOMEScan assay relative to control
Summary of the method: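 DiscoveRx KINOMEscan competition binding against ATP sites in a 97-kinase panel, with compound at 100 nM. Binding reported as % of control.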

[3] = target: Non-receptor tyrosine-protein kinase TYK2 (Homo sapiens, UniProt P29597); assay: Inhibition of human TYK2 (V877 to C1187 residues) expressed in mammalian expression system by KINOMEScan assay
[4] = Antiproliferative activity against human HL60 cells; assay type: functional, cell-based; conditions: HL-60
[5] = Antiproliferative activity against human KMS-12-BM cells after 48 hrs by CellTiter-Glo assay; assay type: functional, cell-based
[6] = target: T1, Tyrosine-protein kinase JAK2; assay: Inhibition of JAK2 in IL-6-stimulated human KMS-12-BM cells assessed as suppression of STAT3 phosphorylation at TY705 residue at 1.5 uM pretreated for 3 hrs followed by IL-6 stimulation by immunoblot method
Summary of the method: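 Cells (at least 3x10^6 per condition; KMS-12-BM or MOLM-14) pretreated with compound for 3 h, then stimulated with IL-6 10 ng/mL for 15 min. Cells lysed, equal protein run on SDS-PAGE and transferred to PVDF. Immunoblotted for p-STAT3 (Tyr705), with membranes re-probed for total STAT3. Reference JAK2 inhibitor control at 2 µM (KMS-12-BM) or 0.1 µM (MOLM-14).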

MOLM-14 = assay: Induction of apoptosis in human MOLM14 cells assessed as live cells at 1.5 uM after 48 hrs by Annexin-V FITC/propidium iodide staining based flow cytometry (reference value: 94 to 94.1%); assay type: functional

T1 sequence (O60674 whole entry, the tested form may be a part): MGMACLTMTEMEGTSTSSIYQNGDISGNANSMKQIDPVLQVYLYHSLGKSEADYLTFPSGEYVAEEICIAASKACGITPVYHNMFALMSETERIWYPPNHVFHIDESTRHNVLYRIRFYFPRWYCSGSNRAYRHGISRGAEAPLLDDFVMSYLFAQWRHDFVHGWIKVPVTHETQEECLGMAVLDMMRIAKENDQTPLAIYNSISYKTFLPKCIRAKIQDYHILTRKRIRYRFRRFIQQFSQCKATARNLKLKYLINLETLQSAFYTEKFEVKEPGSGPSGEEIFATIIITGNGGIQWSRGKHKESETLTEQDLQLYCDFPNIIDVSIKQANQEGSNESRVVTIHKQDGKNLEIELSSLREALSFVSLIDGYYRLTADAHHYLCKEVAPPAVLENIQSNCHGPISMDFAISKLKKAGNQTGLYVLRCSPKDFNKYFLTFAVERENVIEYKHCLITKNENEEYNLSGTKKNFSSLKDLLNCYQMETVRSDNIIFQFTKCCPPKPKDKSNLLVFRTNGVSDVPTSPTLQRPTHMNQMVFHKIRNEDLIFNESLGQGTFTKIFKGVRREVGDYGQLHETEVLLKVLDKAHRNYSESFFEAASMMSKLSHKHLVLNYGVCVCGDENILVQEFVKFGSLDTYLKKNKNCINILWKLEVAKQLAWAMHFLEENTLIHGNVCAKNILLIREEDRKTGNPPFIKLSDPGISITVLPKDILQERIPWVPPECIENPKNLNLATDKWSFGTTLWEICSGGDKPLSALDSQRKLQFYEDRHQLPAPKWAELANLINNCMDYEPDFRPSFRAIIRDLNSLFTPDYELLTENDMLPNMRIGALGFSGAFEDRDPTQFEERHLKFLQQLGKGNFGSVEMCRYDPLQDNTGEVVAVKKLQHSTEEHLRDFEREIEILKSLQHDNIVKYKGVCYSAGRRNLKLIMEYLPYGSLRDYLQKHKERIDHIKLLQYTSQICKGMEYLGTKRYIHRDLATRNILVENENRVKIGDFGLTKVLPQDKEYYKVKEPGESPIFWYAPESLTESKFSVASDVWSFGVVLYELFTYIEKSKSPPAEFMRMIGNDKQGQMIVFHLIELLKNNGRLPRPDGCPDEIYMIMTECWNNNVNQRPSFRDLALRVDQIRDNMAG
Sequence of Tyrosine-protein kinase JAK1 (Homo sapiens) (P23458 whole entry): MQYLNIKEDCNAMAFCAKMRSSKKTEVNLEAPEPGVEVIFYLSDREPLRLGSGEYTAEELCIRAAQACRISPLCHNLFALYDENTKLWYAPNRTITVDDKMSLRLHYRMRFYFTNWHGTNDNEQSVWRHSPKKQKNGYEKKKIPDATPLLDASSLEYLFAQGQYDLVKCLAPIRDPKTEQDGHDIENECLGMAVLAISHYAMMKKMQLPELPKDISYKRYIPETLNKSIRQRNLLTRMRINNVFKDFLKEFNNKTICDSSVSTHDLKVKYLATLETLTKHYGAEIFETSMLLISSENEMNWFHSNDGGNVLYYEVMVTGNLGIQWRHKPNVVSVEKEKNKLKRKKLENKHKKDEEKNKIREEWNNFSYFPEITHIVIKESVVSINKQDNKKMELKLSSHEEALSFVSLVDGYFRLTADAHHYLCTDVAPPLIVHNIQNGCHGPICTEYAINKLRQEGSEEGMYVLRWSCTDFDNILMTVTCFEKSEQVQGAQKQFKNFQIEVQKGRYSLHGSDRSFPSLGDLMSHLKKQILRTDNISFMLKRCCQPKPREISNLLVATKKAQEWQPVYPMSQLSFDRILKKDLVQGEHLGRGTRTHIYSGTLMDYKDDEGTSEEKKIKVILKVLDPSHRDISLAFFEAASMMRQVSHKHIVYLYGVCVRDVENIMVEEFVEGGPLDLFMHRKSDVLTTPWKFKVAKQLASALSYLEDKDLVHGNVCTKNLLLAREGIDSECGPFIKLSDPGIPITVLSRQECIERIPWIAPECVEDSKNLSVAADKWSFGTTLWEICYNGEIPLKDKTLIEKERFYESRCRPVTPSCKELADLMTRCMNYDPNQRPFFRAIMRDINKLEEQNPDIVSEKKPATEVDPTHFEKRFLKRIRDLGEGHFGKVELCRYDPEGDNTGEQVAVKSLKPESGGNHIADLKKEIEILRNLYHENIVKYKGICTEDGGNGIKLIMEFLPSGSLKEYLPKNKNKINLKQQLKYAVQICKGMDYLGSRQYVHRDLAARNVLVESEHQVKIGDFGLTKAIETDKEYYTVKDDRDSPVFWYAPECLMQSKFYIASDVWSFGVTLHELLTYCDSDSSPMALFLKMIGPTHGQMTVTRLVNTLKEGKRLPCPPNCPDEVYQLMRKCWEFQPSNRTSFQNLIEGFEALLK
Sequence of Non-receptor tyrosine-protein kinase TYK2 (P29597 whole entry, the tested form may be a part): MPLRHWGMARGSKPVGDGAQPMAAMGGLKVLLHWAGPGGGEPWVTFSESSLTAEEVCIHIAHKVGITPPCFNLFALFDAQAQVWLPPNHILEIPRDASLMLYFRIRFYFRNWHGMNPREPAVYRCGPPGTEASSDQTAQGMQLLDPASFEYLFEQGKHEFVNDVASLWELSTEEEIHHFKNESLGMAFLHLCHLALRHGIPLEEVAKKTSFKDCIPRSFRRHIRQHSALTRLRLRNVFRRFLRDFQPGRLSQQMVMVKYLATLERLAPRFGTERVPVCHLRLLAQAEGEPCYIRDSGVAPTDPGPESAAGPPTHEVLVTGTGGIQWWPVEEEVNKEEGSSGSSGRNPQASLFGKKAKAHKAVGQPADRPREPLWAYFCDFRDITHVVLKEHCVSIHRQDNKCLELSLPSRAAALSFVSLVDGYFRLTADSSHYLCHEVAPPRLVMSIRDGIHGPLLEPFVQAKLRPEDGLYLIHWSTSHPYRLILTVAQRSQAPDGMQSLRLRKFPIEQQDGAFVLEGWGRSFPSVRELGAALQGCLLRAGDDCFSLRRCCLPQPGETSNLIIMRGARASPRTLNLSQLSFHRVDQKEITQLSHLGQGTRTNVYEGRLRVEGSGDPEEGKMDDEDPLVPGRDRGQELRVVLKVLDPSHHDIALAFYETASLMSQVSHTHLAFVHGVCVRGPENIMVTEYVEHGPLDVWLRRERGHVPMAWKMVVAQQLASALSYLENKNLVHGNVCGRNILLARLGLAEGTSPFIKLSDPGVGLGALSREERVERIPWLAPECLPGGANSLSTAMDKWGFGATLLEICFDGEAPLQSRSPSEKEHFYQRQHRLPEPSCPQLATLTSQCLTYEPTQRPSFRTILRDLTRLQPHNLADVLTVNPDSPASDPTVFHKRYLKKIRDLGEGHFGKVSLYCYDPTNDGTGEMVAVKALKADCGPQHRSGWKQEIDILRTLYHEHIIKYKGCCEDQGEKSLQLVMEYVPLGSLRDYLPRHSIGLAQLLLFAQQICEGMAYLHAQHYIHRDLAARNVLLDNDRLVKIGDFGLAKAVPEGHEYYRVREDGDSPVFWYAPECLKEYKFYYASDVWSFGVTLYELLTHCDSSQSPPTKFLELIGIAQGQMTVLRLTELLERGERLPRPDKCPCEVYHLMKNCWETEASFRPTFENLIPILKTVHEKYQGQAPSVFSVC

In the case of `O=C(CCCCCCOc1ccc2cc1COC/C=C/COCc1cccc(c1)-c1ccnc(n1)N2)NO`, the inhibition [1] is reported as 8.7%, the Activity [2] is reported as 0% and the IC50 [3] is reported as 10 to 1000 nM. For the same compound, the IC50 [4] was 4000 nM, the IC50 [5] was 2110 nM and the inhibition [6] was “Active”. For the same compound, the Activity (MOLM-14) was 74.1%.
